Test results published in the RNAGym collection of RNA variant scans (doi:10.1126/science.aae0568).
This sample holds only a part of the variants without activity.

B1: tRNA (parent)
chain: GUUCCGUUGGCGUAAUGGUAACGCGUCUCCCUCCUAAGGAGAAGACUGCGGGUUCGAGUCCCGUACGGAACG

Variants of: B1
Experiment: yeast fitness relative to wild type (ratio to wild type); higher = fitter; tRNA-Arg(CCU), competitive growth, 37 C, YPD
In short: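 The tRNA-Arg(CCU) gene variants were made by chemical synthesis with a 3% per-site mutation rate at 69 sites and inserted at the native genomic locus of Saccharomyces cerevisiae. After pooling, the strains were competed in YPD at 37°C for 24 hours in six parallel replicates. Gene amplicons from the start population and each end population were read by 100-nucleotide paired-end sequencing, and Darwinian fitness relative to wild type was taken from genotype frequency changes. Genotypes needed ≥ 100 starting reads, and estimates < 0.5 were set to 0.5.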

Q: Which yeast fitness does the source give for G12C A14G C33G G44C here?
A: ≤ 0.5

Q: For G10C C46G U54C, which yeast fitness is on record?
A: ≤ 0.5

Q: Which yeast fitness does the source give for C27U C62U A70C here?
A: 0.756

Q: For G48C C61G, which yeast fitness is on record?
A: 0.629

Q: For U8G G38C G39C A40G G44A C46G G52A, which yeast fitness is on record?
A: ≤ 0.5

Q: For A15G U54C, which yeast fitness is on record?
A: 0.905

Q: With A14G C61A A69C as the variant, how does the yeast fitness read?
A: ≤ 0.5

Q: For U26A C62G, which yeast fitness is on record?
A: 0.69

Q: With A14G G39C as the variant, how does the yeast fitness read?
A: 0.678

Q: Which yeast fitness does the source give for A20U U26C C46U G51A here?
A: ≤ 0.5

Q: Which yeast fitness does the source give for A15C C49U A69G here?
A: ≤ 0.5

Q: Which yeast fitness does the source give for U2G G48A here?
A: 0.94

Q: Which yeast fitness does the source give for C11G U26A C27A C29G C46A G50A U59G here?
A: 0.73

Q: For U2A G6C G52A, which yeast fitness is on record?
A: ≤ 0.5

Q: With U2C U59C as the variant, how does the yeast fitness read?
A: 0.996

Q: With C5G U35G C49A G56A as the variant, how does the yeast fitness read?
A: ≤ 0.5

Q: Which yeast fitness does the source give for G12A U28G C33G A69U here?
A: ≤ 0.5

Q: With A15C C34G as the variant, how does the yeast fitness read?
A: 0.59

Q: For A70G, which yeast fitness is on record?
A: 0.999

Q: For G12C A42G U47C, which yeast fitness is on record?
A: 0.634

Q: With U3C A20U as the variant, how does the yeast fitness read?
A: 0.866

Q: With U35A A36G A40U A42U C55G as the variant, how does the yeast fitness read?
A: ≤ 0.5

Q: For C27G A43C C46U G58A, which yeast fitness is on record?
A: 1.02

Q: Which yeast fitness does the source give for C4U C22U C31U here?
A: 0.645

Q: For U13G C29A, which yeast fitness is on record?
A: 0.571

Q: Which yeast fitness does the source give for A45U C49G A65U here?
A: 0.599

Q: With U7G A20C A70G as the variant, how does the yeast fitness read?
A: ≤ 0.5

Q: For A37U A57C G58A A69U A70C, which yeast fitness is on record?
A: 0.542

Q: Which yeast fitness does the source give for U35A A36U A57G here?
A: ≤ 0.5

Q: Which yeast fitness does the source give for C5U C46A here?
A: 1

Q: With U64C A69C A70U as the variant, how does the yeast fitness read?
A: 0.757

Q: Which yeast fitness does the source give for U2C C11U here?
A: 1.03

Q: For G6A U13A A37C, which yeast fitness is on record?
A: ≤ 0.5

Q: For C24A C46U, which yeast fitness is on record?
A: 1.1

Q: Which yeast fitness does the source give for G17A G67U here?
A: 0.808

Q: Which yeast fitness does the source give for G52C C55G here?
A: 0.843

Q: With C30G U47A C49G C61U G63C as the variant, how does the yeast fitness read?
A: 0.541

Q: For U28A A37U, which yeast fitness is on record?
A: 0.73

Q: For C5A C27U G39C C49U, which yeast fitness is on record?
A: 0.526

Q: For G18C A37G, which yeast fitness is on record?
A: 0.577

Q: With U2A C5G C24U C30G C49U as the variant, how does the yeast fitness read?
A: ≤ 0.5

Q: Which yeast fitness does the source give for C5U U19C A21U C31U A42G A43U A65C here?
A: ≤ 0.5

Q: With U2A C27G A37C C55U C62G C66G as the variant, how does the yeast fitness read?
A: ≤ 0.5

Q: For A15G C33A U54A, which yeast fitness is on record?
A: ≤ 0.5

Q: With A15C U19C C46A U59A as the variant, how does the yeast fitness read?
A: ≤ 0.5

Q: For U13G A20C C55U A69U, which yeast fitness is on record?
A: 0.565

Q: With C5G C24G C60G as the variant, how does the yeast fitness read?
A: 0.518

Q: For C31G A36U C46U A65C, which yeast fitness is on record?
A: 0.74

Q: Which yeast fitness does the source give for C5A U19A C66U here?
A: 0.66

Q: For U8G A20U U53G C66G A70G, which yeast fitness is on record?
A: ≤ 0.5

Q: Which yeast fitness does the source give for A20U G25A here?
A: 1.03

Q: For C11U C27U C31A A42G C49G G51A, which yeast fitness is on record?
A: ≤ 0.5

Q: With C30U U32G A37G as the variant, how does the yeast fitness read?
A: ≤ 0.5

Q: With C5A A15G C24G C29U C34G U35C C46G as the variant, how does the yeast fitness read?
A: 0.527

Q: Which yeast fitness does the source give for U2G C27U G41A A42U C46G here?
A: ≤ 0.5

Q: Which yeast fitness does the source give for G6A C11G U35A A37U here?
A: ≤ 0.5

Q: For C11U A21C C27G G39C, which yeast fitness is on record?
A: 0.544

Q: Which yeast fitness does the source give for G12C A15G A37U A40G U54C C66G here?
A: 0.538

Q: Which yeast fitness does the source give for U3A G17A C22U A70C here?
A: 0.528

Q: With C30U C60G G67A as the variant, how does the yeast fitness read?
A: ≤ 0.5

Q: With U26A C30G G38C A42U G58C as the variant, how does the yeast fitness read?
A: 0.759

Q: For U3G C4A A40U A57G C62U, which yeast fitness is on record?
A: ≤ 0.5

Q: Which yeast fitness does the source give for A21C C22U C31U C33U G67A here?
A: ≤ 0.5

Q: With C11A A43U G48C C60G as the variant, how does the yeast fitness read?
A: ≤ 0.5

Q: For U3G U35A, which yeast fitness is on record?
A: 0.533

Q: Which yeast fitness does the source give for U7A A57C here?
A: 0.54

Q: For A20C U28C A36C, which yeast fitness is on record?
A: ≤ 0.5

Q: With A36U A37U C55A G63C as the variant, how does the yeast fitness read?
A: ≤ 0.5

Q: For U2A G50C, which yeast fitness is on record?
A: 0.562

Q: Which yeast fitness does the source give for U13C A37G C60A A65U here?
A: ≤ 0.5

Q: For U19C C27A G50C, which yeast fitness is on record?
A: 0.577

Q: For U8A C30G C62U G67C, which yeast fitness is on record?
A: 0.546

Q: For C4U C66U A69U, which yeast fitness is on record?
A: 0.677

Q: With C11A U13A A20U as the variant, how does the yeast fitness read?
A: ≤ 0.5

Q: With G6A A37C A42C A69C as the variant, how does the yeast fitness read?
A: ≤ 0.5

Q: Which yeast fitness does the source give for U3C G23A C34U A40U A42U U64A here?
A: ≤ 0.5

Q: Which yeast fitness does the source give for U7C U26C U53A here?
A: ≤ 0.5

Q: Which yeast fitness does the source give for A15G G48A A70C here?
A: 0.748

Q: With G38C A43G C49G G51A C60U as the variant, how does the yeast fitness read?
A: ≤ 0.5

Q: Which yeast fitness does the source give for A15C C22U here?
A: 0.689

Q: Which yeast fitness does the source give for G25A C31U C55G C61U C62A here?
A: 0.598

Q: Which yeast fitness does the source give for C27G A42C C55A here?
A: 0.682

Q: With U2G U47C as the variant, how does the yeast fitness read?
A: 0.992
